# Active and inactive are the calls of the source. The rule behind the calls is not given here.
# How the values were obtained:
# Bile acid receptor = molecular target: T1, Bile acid receptor (Homo sapiens, UniProt Q96RI1); experiment: Antagonist activity at human FXR expressed in CV-1 cells assessed as inhibition of CDCA-induced transactivation after 24 hrs by luciferase reporter gene assay; format: functional, cell-based
# T1 sequence (Q96RI1 whole entry): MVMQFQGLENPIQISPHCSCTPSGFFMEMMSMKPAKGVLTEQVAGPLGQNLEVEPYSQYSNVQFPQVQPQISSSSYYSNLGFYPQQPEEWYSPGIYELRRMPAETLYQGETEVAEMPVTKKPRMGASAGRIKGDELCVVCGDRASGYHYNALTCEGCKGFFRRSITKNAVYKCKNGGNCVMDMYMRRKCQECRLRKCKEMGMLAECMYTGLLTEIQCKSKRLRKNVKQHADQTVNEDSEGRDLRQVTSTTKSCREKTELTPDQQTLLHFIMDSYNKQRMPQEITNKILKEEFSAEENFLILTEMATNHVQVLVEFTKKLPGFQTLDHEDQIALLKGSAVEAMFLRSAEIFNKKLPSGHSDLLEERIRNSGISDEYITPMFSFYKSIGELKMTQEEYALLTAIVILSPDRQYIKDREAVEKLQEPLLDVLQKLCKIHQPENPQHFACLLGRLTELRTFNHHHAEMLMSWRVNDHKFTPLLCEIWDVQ
# Procedure, shortened: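 CV-1 cells in DMEM with 10% resin-charcoal-stripped FBS, 24 h at 37 °C, 5% CO2, then transiently co-transfected with pCMX-hFXR, CMXβ-GAL and Tk(EcRE)6-LUC. After 24 h, compounds were co-treated with 50 µM CDCA; harvest at 24 h. Luciferase normalized to β-galactosidase. Transfections in triplicate; experiments repeated more than three times.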
# [1] = molecular target: T2, Bile acid receptor (Homo sapiens) (UniProt Q96RI1); experiment: Binding affinity to human FXR ligand binding domain cell free system assessed as release of co-activator peptide SRC-1 after 1 hr by surface plasmon resonance method
# T2 sequence (whole entry): T1 sequence (Q96RI1 whole entry)
# Procedure, shortened: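 BIAcore SPR: hFXR LBD (4 µM) preincubated 1 h with compound plus 50 µM CDCA, then injected over a sensor chip bearing immobilized SRC-1 co-activator peptide; co-activator peptide binding to the LBD monitored.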
# [2] = Cytotoxicity against african green monkey CV1 cells by MTT assay; format: cell-based; conditions: Chlorocebus aethiops, CV-1
# Procedure, shortened: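 CV-1 cells, viability read by MTT; each experiment repeated more than three times.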
# [3] = molecular target: T3, Glucocorticoid receptor (Homo sapiens) (UniProt P04150); experiment: Effect on human Gal4-fused GR at 10 uM by luciferase reporter gene assay
# T3 sequence (whole entry): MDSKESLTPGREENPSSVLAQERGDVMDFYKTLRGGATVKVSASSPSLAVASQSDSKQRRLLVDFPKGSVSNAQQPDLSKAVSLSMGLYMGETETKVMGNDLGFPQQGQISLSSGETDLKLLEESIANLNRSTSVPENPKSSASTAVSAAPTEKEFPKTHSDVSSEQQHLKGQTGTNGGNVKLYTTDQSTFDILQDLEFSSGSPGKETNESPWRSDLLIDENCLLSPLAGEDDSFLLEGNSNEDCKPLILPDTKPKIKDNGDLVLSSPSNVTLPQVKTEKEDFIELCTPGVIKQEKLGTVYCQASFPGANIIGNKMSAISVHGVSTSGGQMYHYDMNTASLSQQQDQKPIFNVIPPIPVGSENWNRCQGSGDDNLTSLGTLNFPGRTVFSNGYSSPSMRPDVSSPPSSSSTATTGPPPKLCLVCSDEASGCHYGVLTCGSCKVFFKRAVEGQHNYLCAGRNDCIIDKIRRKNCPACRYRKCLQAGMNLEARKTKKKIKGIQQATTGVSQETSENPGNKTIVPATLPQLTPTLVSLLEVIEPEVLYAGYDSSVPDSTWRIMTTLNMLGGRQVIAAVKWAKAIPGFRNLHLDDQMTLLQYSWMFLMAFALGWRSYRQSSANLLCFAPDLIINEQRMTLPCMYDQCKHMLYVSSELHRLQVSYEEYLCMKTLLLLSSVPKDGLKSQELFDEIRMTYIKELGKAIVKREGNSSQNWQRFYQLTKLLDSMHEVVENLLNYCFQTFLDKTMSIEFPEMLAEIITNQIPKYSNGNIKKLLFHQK
# [4] = molecular target: T4, Progesterone receptor (Homo sapiens) (UniProt P06401); experiment: Effect on human Gal4-fused PR at 10 uM by luciferase reporter gene assay
# T4 sequence (whole entry): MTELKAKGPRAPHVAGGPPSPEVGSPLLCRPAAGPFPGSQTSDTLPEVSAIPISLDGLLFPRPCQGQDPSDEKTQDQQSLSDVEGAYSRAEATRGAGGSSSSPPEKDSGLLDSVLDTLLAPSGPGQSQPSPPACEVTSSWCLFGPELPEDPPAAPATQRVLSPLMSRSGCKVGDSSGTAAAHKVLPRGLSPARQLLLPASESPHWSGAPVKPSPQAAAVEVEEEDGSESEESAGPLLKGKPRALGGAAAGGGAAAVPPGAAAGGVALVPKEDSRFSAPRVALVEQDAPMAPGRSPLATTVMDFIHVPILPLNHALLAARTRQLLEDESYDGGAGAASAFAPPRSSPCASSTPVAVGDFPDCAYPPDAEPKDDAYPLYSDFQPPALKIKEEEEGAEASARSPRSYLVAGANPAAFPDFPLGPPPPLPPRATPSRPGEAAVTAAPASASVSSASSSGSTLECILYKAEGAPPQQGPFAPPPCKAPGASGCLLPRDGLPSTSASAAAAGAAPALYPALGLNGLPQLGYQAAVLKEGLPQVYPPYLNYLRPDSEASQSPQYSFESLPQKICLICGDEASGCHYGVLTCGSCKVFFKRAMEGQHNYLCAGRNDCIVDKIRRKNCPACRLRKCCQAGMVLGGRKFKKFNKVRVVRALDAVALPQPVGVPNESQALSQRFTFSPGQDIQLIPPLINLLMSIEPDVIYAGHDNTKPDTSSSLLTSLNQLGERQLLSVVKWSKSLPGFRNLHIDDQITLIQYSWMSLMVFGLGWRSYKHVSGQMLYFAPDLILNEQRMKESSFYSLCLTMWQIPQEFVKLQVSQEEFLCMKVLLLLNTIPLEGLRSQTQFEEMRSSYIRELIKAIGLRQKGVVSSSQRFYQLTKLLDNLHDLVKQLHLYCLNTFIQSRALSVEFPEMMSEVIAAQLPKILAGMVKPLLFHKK
Structure (SMILES),IC50 (Bile acid receptor),Activity [1],IC50 [2],Activity [3],Activity [4]
CC(C)=CCCC1=C[C@@H](C/C(C)=C/CC/C(C)=C/CC2=CC(=O)C=C(C)C2=O)OC1=O [YEZOQUINOLIDE],5.9 µM,Active,50 µM,inactive,inactive
CC(C)=CCC/C(=C/CC/C(C)=C/CC[C@@]1(C)C=Cc2cc(O)cc(C)c2O1)C(=O)O [(S)-SARGACHROMENOL],17 µM,Active,56 µM,inactive,inactive
CC(C)=CCCC1=C[C@@H](C/C(C)=C/CC[C@]2(C)C=Cc3cc(O)cc(C)c3O2)OC1=O [2'-EPI-TUBERATOLIDE B],2.5 µM,Active,30 µM,inactive,inactive
CC(=O)CC/C=C(\C)C[C@@H]1C=C(CCC=C(C)C)C(=O)O1 [TUBERATOLIDE A],3.9 µM,Active,> 100 µM,inactive,inactive
CC(C)=CCCC1=C[C@@H](C/C(C)=C/CC[C@@]2(C)C=Cc3cc(O)cc(C)c3O2)OC1=O [TUBERATOLIDE B],1.5 µM,Active,31 µM,inactive,inactive
CC(C)=CCC/C(=C/CC/C(C)=C/CC[C@]1(C)C=Cc2cc(O)cc(C)c2O1)C(=O)O [(R)-SARGACHROMENOL],9 µM,Active,45 µM,inactive,inactive

# Source: ChEMBL document CHEMBL1667725, “Tuberatolides, potent FXR antagonists from the Korean marine tunicate Botryllus tuberatus” (J Nat Prod, 2011)
